MEKK2mut PB1 HTS – signal of MEK5 binding to mutant human MEKK2 PB1 domain. 290,000 tested, 0.35% active. AID 1530. bead flow cytometry, Alexa488-MEK5 binding to MEKK2 mutant. percent response, % at 10 µM; in the data active = percent response above about 24%, passing the limit was not always enough
Apaf1 inhib – blocks human Apaf-1 apoptosome activity; 330,000 tested, 0.71% active; inhibition, % at 20 µM; reconstituted apoptosome caspase-3 activity, DEVD-Rh110 fluorescence; active = inhibition of at least 40% at 20 µM;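 note: plate controls were DMSO wells for no effect and DEVD-CHO caspase inhibitor wells for full effect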
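System – cell-free apoptosome with Apaf-1, procaspase-3 and caspase-9 · Buffer or medium – pH 7.5 Hepes buffer with CHAPS, BSA, DTT · Also added – cytochrome c with DEVD-Rh110 · Times – 30 min compound preincubation, 50 min activation, room temperature · Technique – Rh110 fluorescence intensity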
MEKK3 PB1 HTS – raises or lowers MEK5 binding to the human MEKK3 PB1 domain; Q99759; bead-based flow cytometry, Alexa488-MEK5 binding to MEKK3; actives lie on both sides; 0 = blocked by unlabeled MEK5, 100 = vehicle; binding response (% of control), % at 10 µM; 290,000 tested, 1.4% active;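 active = binding response more than 3 SD above or below the average of its plate-row segment, actives on both sides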;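 note: Alexa488 bead fluorescence after subtracting the streptavidin-only scavenger bead signal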
UCH37 inh – human UCH37 deubiquitinating enzyme inhibition; Q9Y5K5; purified proteasome/UCH37, Ub-AMC cleavage fluorescence; inhibition, % (no concentration beside the values); 330,000 tested, 0.33% active; AID 588478;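 active = mean inhibition over replicate wells above about 20%, limit read from the data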;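 note: 0% = compound-free wells with enzyme and 100% = wells lacking proteasome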
Target sequence (Q9Y5K5 whole entry, looked up): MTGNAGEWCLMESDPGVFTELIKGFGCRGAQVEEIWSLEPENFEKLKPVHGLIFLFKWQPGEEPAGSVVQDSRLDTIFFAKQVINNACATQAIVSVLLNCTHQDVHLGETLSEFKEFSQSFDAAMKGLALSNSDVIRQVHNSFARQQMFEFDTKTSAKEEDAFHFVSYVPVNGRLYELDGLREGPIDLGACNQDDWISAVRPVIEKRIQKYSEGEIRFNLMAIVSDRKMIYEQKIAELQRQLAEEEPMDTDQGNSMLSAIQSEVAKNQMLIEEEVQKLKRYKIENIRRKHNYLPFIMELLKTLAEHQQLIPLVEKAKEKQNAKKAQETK
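assay system = human UCH37 enzyme supplied as purified proteasome complex | amount = proteasome at 0.15 nM in the dispensed enzyme solution | schedule = 30 min compound-proteasome preincubation then 25 min substrate reaction, room temperature | measured by = fluorescence, ex 355 nm, em 460 nm | benchmarks = no-proteasome wells (full inhibition) and compound-free wells (no inhibition)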
UBC13 inh – blocks human UBC13 polyubiquitin chain formation | P61088 | TR-FRET | inhibition, % at 20 µM | 330,000 tested, 0.47% active | AID 485273; in the data active = inhibition above about 45%, passing the limit was not always enough
Target sequence (P61088 whole entry, looked up): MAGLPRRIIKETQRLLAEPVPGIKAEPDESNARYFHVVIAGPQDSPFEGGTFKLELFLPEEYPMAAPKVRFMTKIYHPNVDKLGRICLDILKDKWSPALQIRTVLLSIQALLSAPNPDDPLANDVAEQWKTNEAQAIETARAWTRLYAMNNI
MEKK2 WT-MEK5 – raises or lowers MEK5 binding to wildtype human MEKK2 PB1 domain. 290,000 tested, 1.1% active. Q9Y2U5. bead flow cytometry, Alexa488-MEK5 binding to MEKK2 WT; actives lie on both sides. AID 1531. binding response (% of control), % at 10 µM; in the data active = binding response below about 67% or above about 130%
MEKK2wt confirm – raises or lowers MEK5 binding to wildtype human MEKK2, retest; 5,900 tested, 2.4% active; binding response (% of control), % at 10 µM; shares compounds with MEKK3 PB1 HTS; bead flow cytometry, Alexa488-MEK5 binding to MEKK2 WT; actives lie on both sides; in the data active = binding response below about 16% or above about 210%; inactive = in between
MEKK2mut confirm – signal of MEK5 binding to mutant human MEKK2, retest | shares compounds with MEKK3 PB1 HTS | bead flow cytometry, Alexa488-MEK5 binding to MEKK2 mutant | percent response, % at 10 µM | 5,900 tested, 2% active | AID 1893; in the data active = percent response mostly above about 71%, no sharp cut-off; inactive = mostly below about 38%;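 note: higher means compound restores mutant binding toward wildtype level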
MEKK3 confirm – MEKK3-MEK5 PB1 inhibition, single concentration confirmation; bead flow cytometry, Alexa488-MEK5 binding to MEKK3; stronger effect = lower value; AID 1894; binding response (% of control), % at 10 µM; shares compounds with MEKK3 PB1 HTS; 5,900 tested, 1.8% active;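 active = binding response below 72% of control, or above a set upper limit, though filed actives all read lower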;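 note: 100% = DMSO only wells and 0% = binding blocked by excess unlabeled MEK5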
Casp3 UBC13 ctr – counter-screen for UBC13 inhibitors: human caspase-3 inhibition; shares compounds with UBC13 inh; Recombinant caspase-3, Caspase-Glo 3/7 luminescence, 60 min; 1,400 tested, 4% active; inhibition, % at 20 µM; AID 488856;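 active = mean inhibition across replicates above about 26%, limit read from the data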;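 note: plate controls were DMSO with caspase-3 for no effect and DMSO wells lacking enzyme for full effect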
Target sequence (P42574 whole entry, looked up): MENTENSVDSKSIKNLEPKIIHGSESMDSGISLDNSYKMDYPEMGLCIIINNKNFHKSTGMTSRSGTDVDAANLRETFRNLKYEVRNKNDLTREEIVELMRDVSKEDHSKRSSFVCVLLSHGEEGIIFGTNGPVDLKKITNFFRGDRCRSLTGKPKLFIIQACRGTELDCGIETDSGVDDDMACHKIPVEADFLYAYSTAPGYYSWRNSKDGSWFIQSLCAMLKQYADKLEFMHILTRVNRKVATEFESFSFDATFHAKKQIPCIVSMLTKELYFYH
UBC13 confirm – human UBC13 polyubiquitin inhibition, confirmed; shares compounds with UBC13 inh; UBC13 polyubiquitination, TR-FRET, biochemical; inhibition, % at 10 µM; 1,400 tested, 68% active; AID 488859; in the data active = inhibition above about 45%
* hit, by the source's call; u = inconclusive; x = not tested or not shown; [ ] = dose if it differs, or a comment. Compounds with a hit are over-represented: about 3% of the library has one in this group of screens.

SMILES | MEKK2mut PB1 HTS | Apaf1 inhib | MEKK3 PB1 HTS | UCH37 inh | UBC13 inh | MEKK2 WT-MEK5 | MEKK2wt confirm | MEKK2mut confirm | MEKK3 confirm | Casp3 UBC13 ctr | UBC13 confirm
O=C(Nc1ccc(NC(=O)C23CC4CC(CC(C4)C2)C3)cc1)c1cc(F)c(F)cc1Cl | 2.0 | 5.2 | 114.0 | 2.2 | -34.3 | 110.0 | x | x | x | x | x
C#CCOCCOCCOCCNc1nc(N2CCN(C(=O)[C@H](Cc3cc4ccccc4[nH]3)n3cc([C@@H](N)C(C)CC)nn3)CC2)nc(N2CCN(C(=O)[C@H](Cc3cc4ccccc4[nH]3)n3cc([C@@H](N)Cc4ccc(O)cc4)nn3)CC2)n1 (stereo not given in full) | 162.0* | 60.4* | 111.0 | x | 124.4* | 313.0* | 266.0* | 104.0* | 110.0 | -2.0 | 118.9*
C#CCOCCOCCOCCNc1nc(N2CCN(C(=O)[C@H]([C@@H](C)CC)n3cc([C@@H](N)Cc4ccc(O)cc4)nn3)CC2)nc(N2CCN(C(=O)[C@H]([C@@H](C)CC)n3cc([C@@H](N)Cc4ccc(O)cc4)nn3)CC2)n1 | 31.0 | 29.9 | 108.0 | -1.0 | 54.1* | 151.0* | 136.0 | 15.0 | 104.0 | -3.1 | 40.3
Cc1c(CCOC(=O)C23CC4(C)CC(C)(CC(C)(C4)C2)C3)sc[n+]1CC(=O)c1ccccc1 | 23.0 | 33.0 | 98.0 | 1.1 | 70.3* | 158.0* | 154.0 | 17.0 | 106.0 | -4.0 | 87.8*
CCOc1ccc(C(=O)NC(=S)NCCCN2CCOCC2)cc1 | 2.0 | -1.1 | 99.0 | 3.0 | -1.9 | 102.0 | x | x | x | x | x
COc1ccc(-c2coc3cc(O[C@@H]4O[C@H](CO)[C@@H](O)[C@H](O)[C@H]4O)ccc3c2=O)cc1 | x | -8.1 | x | 2.3 | -0.7 | x | x | x | x | x | x
CCOc1cc(/C=C2/C(=N)N3N=C(CC)SC3=NC2=O)ccc1OC(=O)c1ccco1 | 1.0 | 7.5 | 103.0 | 7.1 | -0.6 | 99.0 | x | x | x | x | x
C#CCOCCOCCOCCNc1nc(N2CCN(C(=O)[C@H](CCCCN)n3cc([C@@H](N)C(C)CC)nn3)CC2)nc(N2CCN(C(=O)[C@H](CCCCN)n3cc([C@@H](N)CC(C)C)nn3)CC2)n1 (stereo not given in full) | 60.0* | -15.7 | 111.0 | 1.0 | 105.4* | 180.0* | 173.0 | 47.0 | 109.0 | 3.4 | 112.3*
CCOc1cc(/C=C(\C#N)C(=O)Nc2cccc(C(=O)O)c2)ccc1OCc1ccc(Br)cc1 | -2.0 | -118.8 | 95.0 | -2.4 | -35.0 | 94.0 | x | x | x | x | x
Cc1c(NC(=O)C(C)Sc2nccn2C)c(=O)n(-c2ccccc2)n1C (stereo not given) | x | 13.4 | x | 1.2 | -6.2 | x | x | x | x | x | x
COc1cc2[nH]c3c(N4CCN(c5ccc(Cl)cc5)CC4)ncnc3c2cc1OC | 24.0* | 0.2 | 111.0 | -37.6 | 51.4* | 157.0* | 189.0 | 49.0 | 110.0 | 1.9 | 33.3
CNCCC(Oc1ccc(C(F)(F)F)cc1)c1ccccc1 (stereo not given) | 12.0 | 29.4 | 114.0 | 4.6 | 49.8* | 139.0* | 115.0 | 5.0 | 102.0 | -5.5 | 36.3
COc1ccccc1OC1OC2COC(c3ccco3)OC2C(O)C1NC(C)=O (stereo not given) | -2.0 | 8.8 | 99.0 | 0.0 | -14.3 | 100.0 | x | x | x | x | x
O=C1NN=C(c2ccc(Cl)cc2)CC1c1c[nH]c2ccccc12 (stereo not given) | 1.0 | 33.6 | 102.0 | -6.6 | -2.6 | 97.0 | x | x | x | x | x
CCc1ccc(Nc2n[n+](-c3ccccc3)c(-c3cc(OC)c(OC)cc3Br)s2)cc1 | 77.0* | 11.2 | 112.0 | -0.2 | 52.5* | 194.0* | 225.0* | 75.0* | 109.0 | -5.0 | 12.1
CC(C)(C)c1ccc(OCc2ccc(C(=O)NN=Cc3ccc([N+](=O)[O-])cc3)o2)cc1 | x | x | x | 3.8 | x | x | x | x | x | x | x
CC[n+]1c(/C=C/N(C)c2ccccc2)n(-c2ccccc2)c2ccc(-c3nc4ccccc4s3)cc21 | 140.0* | 81.7* | 112.0 | -17.4 | 83.7* | 328.0* | 262.0* | 117.0* | 115.0 | 0.7 | 98.0*
O=C(Cc1c(F)cccc1Cl)NNC(=O)c1ccccc1Cl | x | -13.6 | x | -1.9 | 13.9 | x | x | x | x | x | x
CN(C)CCn1cnc2c(c1=N)C(c1ccccc1)c1ccc3ccccc3c1O2 (stereo not given) | 17.0 | 26.2 | 106.0 | 8.0 | 48.2* | 142.0* | 149.0 | 23.0 | 99.0 | 0.7 | 56.0*
C#CCOCCOCCOCCNc1nc(N2CCN(C(=O)[C@H]([C@@H](C)CC)n3cc([C@@H](N)CO)nn3)CC2)nc(N2CCN(C(=O)[C@H](Cc3cc4ccccc4[nH]3)n3cc([C@@H](N)C(C)CC)nn3)CC2)n1 (stereo not given in full) | 56.0* | 47.9* | 107.0 | 3.8 | 59.6* | 181.0* | 175.0 | 87.0* | 104.0 | 8.4 | 46.2*
C#CCOCCOCCOCCNc1nc(N2CCN(C(=O)[C@H](Cc3ccc(O)cc3)n3cc([C@@H](N)C(C)CC)nn3)CC2)nc(N2CCN(C(=O)[C@H](Cc3cc4ccccc4[nH]3)n3cc([C@@H](N)C(C)CC)nn3)CC2)n1 (stereo not given in full) | 59.0* | 32.8 | 111.0 | 3.3 | 77.0* | 208.0* | 194.0 | 65.0 | 108.0 | -2.5 | 66.1*
CCCCN1CCc2c1nc1ccc(Br)cc1c2N | 17.0 | -14.3 | 106.0 | 9.7 | 55.2* | 147.0* | 148.0 | 27.0 | 110.0 | 1.1 | u
CC[C@H](C)[C@@H](CN[C@H](C)CNC)NCCC(c1ccccc1)c1ccccc1 | 5.0 | 8.9 | 106.0 | 0.2 | 54.8* | 138.0* | 135.0 | 30.0 | 104.0 | -4.0 | 37.1
O=S(=O)(c1ccccc1)N(CC(O)CN1CCOCC1)c1ccccc1 (stereo not given) | 3.0 | 2.7 | 101.0 | 1.0 | -7.7 | 110.0 | x | x | x | x | x
C#CCOCCOCCOCCNc1nc(N2CCN(C(=O)C([C@@H](C)CC)n3cc(C(N)COC(=O)C(F)(F)F)nn3)CC2)nc(N2CCN(C(=O)[C@H](Cc3cc4ccccc4[nH]3)n3cc(C(N)CO)nn3)CC2)n1 (stereo not given in full) | 11.0 | 49.2* | 101.0 | 2.1 | 69.0* | 143.0* | 189.0 | 58.0 | 108.0 | 3.2 | 28.8
Cc1[nH]c2c(Cl)cccc2c1CCNC(=O)C1CCCCC1C(=O)OCC(F)(F)F (stereo not given) | 1.0 | 15.9 | 102.0 | 2.1 | 2.5 | 94.0 | x | x | x | x | x

Screening data from PubChem BioAssay.
